Measurements taken from ChEMBL document CHEMBL1146274, “Serendipitous discovery of novel imidazolopyrazole scaffold as selective androgen receptor modulators” (2007).

Tests used:
Rattus norvegicus [1] = species on record: Rattus norvegicus; experiment: Inhibition of testosterone-enhanced ventral prostate weight in castrated immature Sprague-Dawley rat; assay type: functional, Prostate gland; design: concentration or dose not given beside the values
How it was run: (§1)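 This was an antagonist mode in castrated immature male rats. Animals were dosed orally once daily for 5 days at 2 mg/day in 20% cyclodextrin, together with testosterone propionate 0.1 mg/day (about 1.3 mg/kg) subcutaneously in sesame oil, n = 3 per group. Percent inhibition of prostate weight was scaled with the vehicle group set to 100% and the testosterone-alone group set to 0%.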

Rattus norvegicus [2] = experiment: Anabolic activity assessed as stimulation of levator ani muscle weight in sc dosed castrated immature Sprague-Dawley rat by Hersherberger assay; assay type: functional; conditions: in the assay text read “po dosed” for “sc dosed”
How it was run: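 Castrated immature male rats received testosterone propionate by subcutaneous injection at the nape of the neck, 5 mg/kg in sesame oil. Levator ani weight was measured as percent stimulation, with the vehicle control set to 0% and the testosterone-alone group set to 100%.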

Rattus norvegicus [3] = species on record: Rattus norvegicus; experiment: Androgenic activity in castrated immature Sprague-Dawley rat assessed as ventral prostate weight stimulation at 3 mg/ day by Hersherberger assay; assay type: functional, Prostate gland
How it was run: (§2)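 Castrated immature male rats were given oral doses once daily for 5 days in 20% cyclodextrin vehicle, n = 3 per group. Ventral prostate weight was normalized to the vehicle control. Percent stimulation was scaled with the vehicle group set to 0% and the testosterone-alone group set to 100%.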

Rattus norvegicus [4] = experiment: Anabolic activity assessed as stimulation of levator ani muscle weight in castrated immature Sprague-Dawley rat at 2 mg/day, po by Hersherberger assay
Rattus norvegicus [5] = experiment: Androgenic activity in castrated immature Sprague-Dawley rat assessed as ventral prostate weight stimulation at 2 mg/day, po by Hersherberger assay; assay type: functional, Prostate gland; how it was run: as §2
Rattus norvegicus [6] = experiment: Inhibition of ventral prostate weight in castrated immature Sprague-Dawley rat at 2 mg/day, po; assay type: functional, Prostate gland; design: scale not given: the % may be the effect or the level left; how it was run: as §1
Rattus norvegicus [7] = experiment: Anabolic activity assessed as stimulation of levator ani muscle weight in castrated immature Sprague-Dawley rat at 5 mg/day, sc by Hersherberger assay; assay type: functional
How it was run: (§3)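 Castrated immature male rats; agent given subcutaneously by injection at the nape of the neck in sesame oil. Compounds in the same table were dosed once daily for 5 days with N = 3/group. Tissue weight is expressed as percent stimulation, with the vehicle-treated control set to 0% and the testosterone-alone control set to 100%.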

Rattus norvegicus [8] = experiment: Androgenic activity in castrated immature Sprague-Dawley rat assessed as ventral prostate weight stimulation at 5 mg/day, sc by Hersherberger assay; assay type: functional, Prostate gland; how it was run: as §3

Compound | Inhibition (Rattus norvegicus [1]) [%] | ED50 (Rattus norvegicus [2]) [mg/day] | Activity (Rattus norvegicus [3]) [%] | Activity (Rattus norvegicus [4]) [%] | Activity (Rattus norvegicus [5]) [%] | Activity (Rattus norvegicus [6]) [%] | Activity (Rattus norvegicus [7]) [%] | Activity (Rattus norvegicus [8]) [%]
C[C@]12CC(C(F)(F)F)=NN1C(N)=N/C2=N\c1ccc(C#N)c(C(F)(F)F)c1 | 30 | 0.07 | 36 | 91 |  |  |  | 
CC1(/C(=N/c2ccc(C#N)c(C(F)(F)F)c2)N2CCCC2)CC(C(F)(F)F)=NN1 (centres undefined) | <10 |  |  | <10 | <10 |  |  | 
CCc1c(/N=C2\N=C(N)N3N=C(C(F)(F)F)CC23C)ccc(C#N)c1C(F)(F)F (centres undefined) | <10 |  |  | 19 | <10 |  |  | 
CC1(/C(=N/c2ccc(C#N)c(C(F)(F)F)c2)NS(C)(=O)=O)CC(C(F)(F)F)=NN1 (centres undefined) | <10 |  |  | <10 | <10 |  |  | 
CCN(CC)/C(=N\c1ccc(C#N)c(C(F)(F)F)c1)C1(C)CC(C(F)(F)F)=NN1 (centres undefined) | <10 |  |  | 32 | 22 |  |  | 
CC12CC=NN1C(N)=N/C2=N\c1ccc(C#N)c(C(F)(F)F)c1 (centres undefined) | <10 |  |  | <10 | <10 |  |  | 
CC12CC(C(F)(F)F)=NN1C(N)=N/C2=N\c1ccc(Cl)c(Cl)c1 (centres undefined) | 31 |  |  | <10 | <10 |  |  | 
CC1(/C(=N/c2ccc(C#N)c(C(F)(F)F)c2)NO)CC(C(F)(F)F)=NN1 (centres undefined) | <10 |  |  | <10 | <10 |  |  | 
CCOC(=O)C1=NN2C(N)=N/C(=N\c3ccc(C#N)c(C(F)(F)F)c3)C2(C)C1 (centres undefined) | <10 |  |  | <10 | <10 |  |  | 
CN/C(=N\c1ccc(C#N)c(C(F)(F)F)c1)C1(C)CC(C(F)(F)F)=NN1 (centres undefined) | 15 |  |  | 17 |  | 15 |  | 
CC12CC(c3c(F)c(F)c(F)c(F)c3F)=NN1C(N)=N/C2=N\c1ccc(C#N)c(C(F)(F)F)c1 (centres undefined) | <10 |  |  | 21 | <10 |  |  | 
C[C@](O)(CS(=O)(=O)c1ccc(F)cc1)C(=O)Nc1ccc(C#N)c(C(F)(F)F)c1 [(R)-BICALUTAMIDE] | 70 |  |  |  |  |  |  | 
CC12CC(C(F)(F)F)=NN1C(=N)O/C2=N\c1ccc(C#N)c(C(F)(F)F)c1 (centres undefined) |  |  |  | 29 | 55 |  |  | 
CC12CC(C(F)(F)F)=NN1C(N)=N/C2=N\c1ccc([N+](=O)[O-])c(C(F)(F)F)c1 (centres undefined) | <10 |  |  | <10 | <10 |  |  | 
CCC(=O)O[C@H]1CC[C@H]2[C@@H]3CCC4=CC(=O)CC[C@]4(C)[C@H]3CC[C@]12C [TESTOSTERONE PROPIONATE] |  |  |  |  |  |  | 100 | 100
CON/C(=N\c1ccc(C#N)c(C(F)(F)F)c1)C1(C)CC(C(F)(F)F)=NN1 (centres undefined) | <10 |  |  | 23 | 14 |  |  | 
C[C@@]12CC(C(F)(F)F)=NN1C(N)=N/C2=N\c1ccc(C#N)c(C(F)(F)F)c1 | <10 | 0.85 | 29 | 72 |  |  |  | 
CC1(/C(N)=N/c2ccc(C#N)c(C(F)(F)F)c2)CC(C(F)(F)F)=NN1 (centres undefined) | 20 |  |  | 76 | 39 |  |  | 
CC12CC(C(F)(F)F)=NN1C(N)=N/C2=N\c1ccc(Br)c(C(F)(F)F)c1 (centres undefined) | <10 |  |  | <10 | <10 |  |  | 
CCN/C(=N\c1ccc(C#N)c(C(F)(F)F)c1)C1(C)CC(C(F)(F)F)=NN1 (centres undefined) | 18 |  |  | 50 | <10 |  |  | 
CCC12CC(C(F)(F)F)=NN1C(N)=N/C2=N\c1ccc(C#N)c(C(F)(F)F)c1 (centres undefined) | <10 |  |  | 16 | <10 |  |  | 
CC12CC(C(F)(F)F)=NN1C(NC(=O)C(F)(F)F)=N/C2=N\c1ccc(C#N)c(C(F)(F)F)c1 (centres undefined) | 31 |  |  | 61 | 55 |  |  | 
